Experimental data taken from ChEMBL document CHEMBL4765230, “Discovery of Orally Efficacious Phosphoinositide 3-Kinase δ Inhibitors with Improved Metabolic Stability” (J Med Chem, 2016).

Key:
[1] = MRT in Sprague-Dawley rat at 1 mg/kg, iv measured over 24 hrs by LC/MS/MS analysis; assay type: ADME, organism-based; settings: in vivo
In short: (§1)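 Intravenous 1 mg/kg and oral 5 mg/kg doses. Vehicle: 5% ethanol/55% PEG 400/40% water for rats and dogs; 5% ethanol/22% PEG 400/73% water for cynomolgus; 5% ethanol/25% PEG 400/70% water for rhesus. Half-life and MRT from iv; mean ± SD, n = 3 per route.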

PI3K p110 beta/p85 alpha = PI3K p110 beta/p85 alpha (Homo sapiens, UniProt P42338); assay: Inhibition of recombinant human full-length N-terminal His-tagged PI3K p110beta/p85alpha using […] as substrate measured after 30 mins by TR-FRET assay; assay type: protein-complex assay
[2] = Clearance in dog at 1 mg/kg, iv; assay type: ADME, organism-based, Canis lupus familiaris; settings: in vivo
[3] = Plasma concentration in Lewis rat at 1 to 5 mg/kg, po measured at 12 hrs; assay type: ADME, organism-based; settings: dose 1-5 mg/kg
In short: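 Female Lewis rats given a single oral dose of 1 or 5 mg/kg; plasma concentration–time profiles determined; mean ± SD, n = 3.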

[4] = MRT in cynomolgus monkey at 1 mg/kg, iv measured over 24 hrs by LC/MS/MS analysis; assay type: ADME, organism-based, Macaca fascicularis; settings: in vivo; in short: as §1
[5] = Selectivity index, ratio of IC50 for inhibition of recombinant human full-length N-terminal His-tagged PI3K p110beta/p85alpha to IC50 for inhibition of human full length PI3K p110delta/p85alpha
[6] = Mutagenecity in Salmonella typhimurium by Ames test; assay type: toxicity; settings: salmonella enterica subsp. enterica serovar typhimurium
[7] = Volume of distribution at steady state in dog at 1 mg/kg, iv; assay type: ADME, organism-based, Canis lupus familiaris; settings: in vivo, read-out: Vdss
In short: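 Rats and dog received 1 mg/kg intravenously, formulated in 12% w/v Captisol in water. Volume of distribution was taken at steady state from the iv plasma profile. Three animals per dosing route.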

[8] = Selectivity index, ratio of IC50 for inhibition of human full length PI3K p110alpha/p85alpha to IC50 for inhibition of human full length PI3K p110delta/p85alpha
[9] = Clearance in cynomolgus monkey at 1 mg/kg, iv measured over 24 hrs by LC/MS/MS analysis; assay type: ADME, organism-based, Macaca fascicularis; settings: in vivo; in short: as §1
[10] = MRT in rhesus monkey at 1 mg/kg, iv measured over 24 hrs by LC/MS/MS analysis; assay type: ADME, organism-based, Macaca mulatta; settings: in vivo; in short: as §1
[11] = Inhibition of CYP450 (unknown origin) at 25 uM; assay type: ADME; settings: human
[12] = Terminal half life in rhesus monkey at 1 mg/kg, iv measured over 24 hrs by LC/MS/MS analysis; assay type: ADME, organism-based, Macaca mulatta; settings: in vivo, read-out: beta t1/2 (converted)
In short: (§2)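 Single intravenous dose of 1 mg/kg. Vehicles: rats and dogs 5% ethanol/55% PEG 400/40% water; cynomolgus monkeys 5% ethanol/22% PEG 400/73% water; rhesus monkeys 5% ethanol/25% PEG 400/70% water. Plasma concentration–time data gave Vss and iv half-life. Reported as mean ± SD, n = 3.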

[13] = In vivo inhibition of PI3Kdelta in Lewis rat model of Freund's incomplete adjuvant-induced arthritis at 0.3 mg/kg, po bid administered for 7 days at 12 hrs interval starting from day 10 to day 16 post-immunization relative to control; assay type: functional; settings: 168 h, time 7 day
In short: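 CIA Lewis rats dosed orally twice daily for 7 days at 0.3, 1 or 3 mg/kg; blood/plasma drug levels taken on day 7, 12 h after final dose, and related to PI3Kδ inhibition at trough.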

[14] = biological target: T1, Phosphatidylinositol 4,5-bisphosphate 3-kinase catalytic subunit delta isoform (Homo sapiens) (UniProt O00329); settings: Blood, time 7.0 day
T1 sequence (whole entry): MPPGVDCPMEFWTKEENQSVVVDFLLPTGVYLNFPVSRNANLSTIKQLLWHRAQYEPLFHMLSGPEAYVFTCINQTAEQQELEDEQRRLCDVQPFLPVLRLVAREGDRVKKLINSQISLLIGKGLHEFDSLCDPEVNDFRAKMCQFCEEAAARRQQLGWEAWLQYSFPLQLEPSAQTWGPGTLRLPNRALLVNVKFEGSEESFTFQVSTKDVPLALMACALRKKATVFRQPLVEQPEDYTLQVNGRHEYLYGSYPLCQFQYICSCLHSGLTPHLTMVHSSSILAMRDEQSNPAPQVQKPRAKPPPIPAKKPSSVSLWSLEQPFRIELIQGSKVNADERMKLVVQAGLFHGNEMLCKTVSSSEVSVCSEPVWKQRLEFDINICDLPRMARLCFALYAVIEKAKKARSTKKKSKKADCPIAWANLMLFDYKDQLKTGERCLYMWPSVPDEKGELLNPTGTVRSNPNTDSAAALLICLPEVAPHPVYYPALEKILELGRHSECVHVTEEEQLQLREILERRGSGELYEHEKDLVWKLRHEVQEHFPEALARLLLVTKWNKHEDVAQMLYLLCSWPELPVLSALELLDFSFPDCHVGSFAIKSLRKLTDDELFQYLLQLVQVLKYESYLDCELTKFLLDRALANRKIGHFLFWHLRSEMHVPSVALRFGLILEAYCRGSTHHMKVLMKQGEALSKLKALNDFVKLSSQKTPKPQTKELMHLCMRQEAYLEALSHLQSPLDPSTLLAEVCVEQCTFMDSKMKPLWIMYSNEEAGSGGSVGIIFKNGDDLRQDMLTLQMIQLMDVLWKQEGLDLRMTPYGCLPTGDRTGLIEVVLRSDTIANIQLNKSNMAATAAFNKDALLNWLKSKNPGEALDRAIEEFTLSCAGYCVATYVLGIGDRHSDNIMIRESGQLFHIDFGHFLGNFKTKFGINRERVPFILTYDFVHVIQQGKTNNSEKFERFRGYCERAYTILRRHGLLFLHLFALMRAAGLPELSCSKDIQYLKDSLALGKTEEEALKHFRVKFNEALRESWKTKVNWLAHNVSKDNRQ

[15] = biological target: Phosphatidylinositol 4,5-bisphosphate 3-kinase catalytic subunit beta isoform (Homo sapiens, UniProt P42338); assay: Inhibition of PI3K p110beta in human PC-3 cells assessed as reduction in AKT phosphorylation at S473 residue measured after 2 hrs by TR-FRET analysis; assay type: cell-based
In short: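 PC3 cells quiesced 2 h at 37 °C/5% CO2 in DMEM with 0.1% FBS/1% PSG, then plated at 25 000 cells/well onto prespotted compound dilutions and incubated 2 h. Lysates were read for Akt and phospho-Akt S473 by TR-FRET (Eu-cryptate Akt donor, d2 phospho-Akt acceptor). Data normalized to 1 μM wortmannin and DMSO controls; four-parameter fit; triplicate; geometric mean.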

[16] = Volume of distribution at steady state in Sprague-Dawley rat at 1 mg/kg, iv measured over 24 hrs by LC/MS/MS analysis; assay type: ADME, organism-based; settings: in vivo, read-out: Vdss; in short: as §2
[17] = Oral bioavailability in Beagle dog at 5 mg/kg measured over 24 hrs by LC/MS/MS analysis; assay type: ADME, organism-based, Canis lupus familiaris; settings: in vivo; in short: as §1

PI3K p110 beta/p85 alpha, sequence (P27986 whole entry): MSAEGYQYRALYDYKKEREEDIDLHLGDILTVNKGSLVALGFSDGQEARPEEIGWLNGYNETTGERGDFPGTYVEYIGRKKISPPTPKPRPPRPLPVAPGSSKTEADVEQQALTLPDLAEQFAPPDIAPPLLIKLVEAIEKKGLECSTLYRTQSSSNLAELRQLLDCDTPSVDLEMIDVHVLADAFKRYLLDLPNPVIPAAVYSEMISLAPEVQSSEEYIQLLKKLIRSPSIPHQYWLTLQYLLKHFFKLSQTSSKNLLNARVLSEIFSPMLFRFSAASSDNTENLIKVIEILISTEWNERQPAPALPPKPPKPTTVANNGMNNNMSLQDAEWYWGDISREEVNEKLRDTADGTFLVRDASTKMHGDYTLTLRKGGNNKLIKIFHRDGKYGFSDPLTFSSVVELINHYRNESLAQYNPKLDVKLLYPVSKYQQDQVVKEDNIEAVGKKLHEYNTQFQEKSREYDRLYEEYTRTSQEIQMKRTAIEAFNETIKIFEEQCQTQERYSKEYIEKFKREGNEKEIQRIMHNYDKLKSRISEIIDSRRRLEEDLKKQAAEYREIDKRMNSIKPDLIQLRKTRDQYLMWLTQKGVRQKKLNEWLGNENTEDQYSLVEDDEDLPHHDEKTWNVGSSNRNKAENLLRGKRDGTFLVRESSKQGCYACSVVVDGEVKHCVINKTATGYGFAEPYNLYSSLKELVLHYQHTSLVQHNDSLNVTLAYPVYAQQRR
PI3K p110 beta/p85 alpha, sequence (P42338 whole entry): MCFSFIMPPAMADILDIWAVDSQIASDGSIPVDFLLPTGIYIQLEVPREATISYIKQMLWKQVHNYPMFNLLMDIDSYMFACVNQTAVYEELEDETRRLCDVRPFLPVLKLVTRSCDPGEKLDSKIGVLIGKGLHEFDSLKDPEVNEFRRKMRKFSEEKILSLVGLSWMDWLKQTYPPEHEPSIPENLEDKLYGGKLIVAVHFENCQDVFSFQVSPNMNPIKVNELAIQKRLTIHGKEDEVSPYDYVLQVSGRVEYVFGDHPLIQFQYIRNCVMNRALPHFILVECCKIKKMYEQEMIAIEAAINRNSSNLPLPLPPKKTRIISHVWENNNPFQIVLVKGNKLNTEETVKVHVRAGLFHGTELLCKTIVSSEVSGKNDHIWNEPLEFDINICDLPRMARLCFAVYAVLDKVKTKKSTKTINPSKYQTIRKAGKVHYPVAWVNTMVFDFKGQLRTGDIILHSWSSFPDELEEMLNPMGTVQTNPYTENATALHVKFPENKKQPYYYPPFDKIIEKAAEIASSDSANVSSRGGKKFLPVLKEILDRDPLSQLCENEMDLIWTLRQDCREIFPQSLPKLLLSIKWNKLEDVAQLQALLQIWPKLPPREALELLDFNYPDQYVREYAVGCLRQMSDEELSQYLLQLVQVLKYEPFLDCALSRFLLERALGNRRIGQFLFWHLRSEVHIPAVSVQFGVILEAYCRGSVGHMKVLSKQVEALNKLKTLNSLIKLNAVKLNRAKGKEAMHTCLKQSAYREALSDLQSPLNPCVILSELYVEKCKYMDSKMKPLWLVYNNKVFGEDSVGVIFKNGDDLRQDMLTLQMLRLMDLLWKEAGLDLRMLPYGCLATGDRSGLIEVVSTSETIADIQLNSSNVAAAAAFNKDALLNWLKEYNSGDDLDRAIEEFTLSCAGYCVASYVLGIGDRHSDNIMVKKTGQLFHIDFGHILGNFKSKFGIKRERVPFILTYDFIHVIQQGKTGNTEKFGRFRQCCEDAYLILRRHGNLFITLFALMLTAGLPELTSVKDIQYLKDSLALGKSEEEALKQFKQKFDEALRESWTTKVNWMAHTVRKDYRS
Phosphatidylinositol 4,5-bisphosphate 3-kinase catalytic subunit beta isoform, sequence (P42338 whole entry, canonical isoform): as the sequence (P42338 whole entry) above

MRT [1]: 1.95 h | IC50 (PI3K p110 beta/p85 alpha): 100 nM | clearance [2]: 9 mL/min/kg | concentration at 12 h [3]: > 32 nM | MRT [4]: 3.05 h | Ratio IC50 [5]: 100 | Vd [7]: 1.03 L/kg | Ratio IC50 [8]: 750 | clearance [9]: 6.83 mL/min/kg | MRT [10]: 2 h | inhibition (INH) [11]: Not Active | half-life [12]: 2.45 h | EC90 [14]: 21 nM | EC50 [15]: 42 nM | Vd [16]: 0.83 L/kg | bioavailability [17]: 49%
Structure (SMILES): N#Cc1c(N)nc(N)nc1N[C@H](c1nc2c(F)ccc(Cl)c2c(=O)n1-c1cccnc1)C1CC1 [GS-9901]
Activity [6]: Non-Toxic | inhibition in vivo at 0.3 mg/kg [13]: 60%
